Assay [1] concerns the target T1, Steryl-sulfatase (Homo sapiens) (UniProt P08842).
T1 sequence (whole entry): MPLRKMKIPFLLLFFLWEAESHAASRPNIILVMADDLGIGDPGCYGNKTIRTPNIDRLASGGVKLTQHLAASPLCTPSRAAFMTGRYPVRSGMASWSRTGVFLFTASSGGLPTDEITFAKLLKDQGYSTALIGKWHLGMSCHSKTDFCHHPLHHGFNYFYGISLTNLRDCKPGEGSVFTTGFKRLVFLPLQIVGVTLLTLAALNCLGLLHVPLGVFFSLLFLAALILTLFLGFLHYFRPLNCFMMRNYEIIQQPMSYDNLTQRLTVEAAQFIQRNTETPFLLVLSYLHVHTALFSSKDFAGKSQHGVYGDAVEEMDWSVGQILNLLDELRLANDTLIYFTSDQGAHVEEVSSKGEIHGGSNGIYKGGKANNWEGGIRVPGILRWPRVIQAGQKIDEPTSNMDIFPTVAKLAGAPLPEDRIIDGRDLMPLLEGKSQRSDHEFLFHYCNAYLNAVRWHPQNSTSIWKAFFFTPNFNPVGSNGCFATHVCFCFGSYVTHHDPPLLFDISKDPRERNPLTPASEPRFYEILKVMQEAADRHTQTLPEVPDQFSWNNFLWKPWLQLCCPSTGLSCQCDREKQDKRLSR
Kind of assay: Inhibition of steroid sulfatase (unknown origin) at 10 uM. Put shortly: (§1)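 STS source was lysate of human JEG-3 choriocarcinoma cells at 125 µg protein/mL. Substrate was [³H]E₁S adjusted to 20 µM with unlabelled E₁S. Inhibitor was added at a single 10 µM or at 0.5–20 µM, incubated for 1 h. Product was extracted into toluene, with [4-¹⁴C]E₁ correcting for losses. Values are % inhibition, triplicate mean.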

Assay [2] has as its target T1, Steryl-sulfatase (Homo sapiens). Kind of assay: Inhibition of steroid sulfatase (unknown origin). Put shortly: as §1
Assay [3] shares this target. Kind of assay: Inhibition of steroid sulfatase (unknown origin) at 20 uM. In short, it runs like this: as §1
The target is the same in assay [4]. Kind of assay: (§2) Inhibition of steroid sulfatase in human JEG-3 cells assessed as […]Estrone formation using [3H]E1S as substrate. The assay is classed as cell-based. Put shortly:
(§3)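 Intact JEG-3 monolayers were incubated for 20 h at 37 °C in serum-free EMEM with [³H]E₁S (5 pmol, 60 Ci/mmol), with or without inhibitor. Estrone was separated from E₁S by toluene partition, with [¹⁴C]estrone correcting for recovery. Counts were read by scintillation, and hydrolysed E₁S mass was derived from ³H counts and substrate specific activity. Values are triplicate means.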

Another assay concerns the target T2, Steryl-sulfatase (Homo sapiens, UniProt P08842).
T2 sequence (P08842 whole entry): T1 sequence (whole entry)
The description is as §2. The assay is classed as cell-based. In short, it runs like this: as §3

Assay [5] addresses T1, Steryl-sulfatase (Homo sapiens). Kind of assay: Inhibition of steroid sulfatase in human JEG-3 cells assessed as […]Estrone formation using [3H]E1S as substrate at 10 uM. It is filed as cell-based. In short, it runs like this: as §3
The target is the same in assay [6]. Kind of assay: Inhibition of steroid sulfatase in human JEG-3 cells assessed as […]Estrone formation using [3H]E1S as substrate at 20 uM. It is filed as cell-based. In short, it runs like this:
as §3

Each structure is given as a SMILES string. Active and inactive are the calls of the source. The rule behind the calls is not given here.

As a reminder, the inhibition is how much of the control response was suppressed. For `Cc1ccc(S(=O)(=O)Oc2ccc(NC(=O)C3CCCC3)cc2)cc1`, the inhibition result in assay [1] is “Active”.

The term IC50 denotes the concentration at which inhibition is half-maximal. For `NS(=O)(=O)Oc1ccc(NC(=O)C2CCCCC2)cc1`, the inhibition in assay [1] is 55.7%; in assay [2], “Dose-dependent effect”; in assay [3] it was 72%; in assay [4] it was “Dose-dependent effect”; in assay [5], 86.1%; in assay [6], 93.9%. Also, the IC50 on Steryl-sulfatase is 421 nM.

Consider `CN(C)S(=O)(=O)Oc1ccc(NC(=O)C2CCCCC2)cc1`, for which the inhibition result in assay [1] is “Active”.

Take `CCS(=O)(=O)Oc1ccc(NC(=O)C2CCCCC2)cc1`: the inhibition entry in assay [1] was “Active”.

In the case of `Cc1ccc(S(=O)(=O)Oc2ccc(NC(=O)C3CCCCC3)cc2)cc1`, the inhibition result in assay [1] is “Active”.

Take `CNS(=O)(=O)Oc1ccc(NC(=O)C2CCCCC2)cc1`: the inhibition entry in assay [1] was “Active”.

In the case of `CNS(=O)(=O)Oc1ccc(NC(=O)C2CCCC2)cc1`, in assay [1], the inhibition result is “Active”.
